# Test results: ChEMBL document CHEMBL1122655, “Gamma-aminobutyric acid esters. 1. Synthesis, brain uptake, and pharmacological studies of aliphatic and steroid esters of gamma-aminobutyric acid” (J Med Chem, 1984)
# Values joined by “and” are separate entries in the source; they are usually repeats but may differ in a detail not shown here. Identical values can stand only once.
# How the values were obtained:
# [1] = test system: Mus musculus; assay: Uptake of the [14C]-compound in mouse brain 5 minutes after sc administration of 74 mg/kg.; type: functional; conditions: route subcutaneous
# Outline: (§1)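 [14C]-labeled ester injected sc into mice in 25% propylene glycol/water. At the stated time, brain and liver were homogenized in SDS/urea/EDTA phosphate solvent, pH 7.4, and counted by liquid scintillation. Uptake was calculated per gram tissue (nmol/g).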
# [2] = test system: Mus musculus; assay: Brain penetration index is the ratio of the uptake in brain/liver X 100, 5 min after sc administration of 74 mg/kg of the [14C]-compound.; type: functional; conditions: route subcutaneous
# Outline: (§2)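 [14C]-labeled ester injected sc into mice in 0.5 mL of 25% propylene glycol in water, killed at 5 min. Brain and liver were weighed and homogenized in SDS/6 M urea/EDTA phosphate solvent, pH 7.4, then counted by liquid scintillation. BPI = [brain]/[liver] × 100. Means ± SEM, n = 3.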
# [3] = test system: Mus musculus; assay: Evaluation of General motor activity in mouse 60 mins postinjection (ip) of 128 mg/kg; type: functional
# Outline: (§3)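 Male BALB-c mice (18-24 g) given compound ip in 25% propylene glycol/water. Each was monitored singly for 60 min in an electronic activity monitor. Cumulative activity was expressed as % of vehicle control; mean ± SEM, n = 6, t test.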
# [4] = test system: Mus musculus; assay: Uptake of the [14C]-compound in mouse liver 5 minutes after sc administration of 74 mg/kg.; type: functional; conditions: route subcutaneous
# Outline: (§4)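 Mice were given the 14C-labeled compound sc in 25% propylene glycol in water and killed at 5 min. Liver was removed, weighed and homogenized in 1% SDS in 6 M urea with 19 mM EDTA and 0.03 M phosphate, pH 7.4. Homogenate aliquots were counted by liquid scintillation, and uptake per gram of tissue was calculated. Mean ± SEM, n = 3.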
# [5] = test system: Mus musculus; assay: Evaluation of General motor activity in mouse 60 mins postinjection (ip) of 60 mg/kg; type: functional; outline: as §3
# [6] = test system: Mus musculus; assay: Anticonvulsant activity is the ability to increase the survival time of mouse ssubjected to bicuculline induced seizures at 24 hr after pretreament with compound (12 mg/kg, ip); type: functional
# [7] = test system: Mus musculus; assay: Anticonvulsant activity is the ability to increase the survival time of mouse ssubjected to bicuculline induced seizures at 24 hr after pretreament with compound (36 mg/kg, ip); type: functional
# [8] = test system: Mus musculus; assay: Anticonvulsant activity is the ability to delay the onset of bicuculline induced seizures in mouse at 24 hr after pretreament with compound (17 mg/kg, ip); type: functional
# Outline: (§5)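 Mice given test article ip 24 h before bicuculline (0.3 mg/kg sc). Latency to onset of generalized tonic-clonic seizures was recorded in seconds and expressed as % of saline control. Means ± SEM, n ≥ 6 per group.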
# [9] = test system: Mus musculus; assay: Anticonvulsant activity is the ability to delay the onset of bicuculline induced seizures in mouse at 24 hr after pretreament with compound (50 mg/kg, ip); type: functional; outline: as §5
# [10] = test system: Mus musculus; assay: Evaluation of General motor activity in mouse 60 mins postinjection (ip) of 36 mg/kg =; type: functional; outline: as §3
# [11] = test system: Mus musculus; assay: Anticonvulsant activity is the ability to delay the onset of bicuculline induced seizures in mouse at 24 hr after pretreament with compound (25 mg/kg, ip); type: functional; outline: as §5
# [12] = test system: Mus musculus; assay: Anticonvulsant activity is the ability to increase the survival time of mouse ssubjected to bicuculline induced seizures at 24 hr after pretreament with compound (17mg/kg, ip); type: functional
# [13] = molecular target: GABA-A receptor; anion channel; assay: Inhibition of [3H]GABA binding to synaptic membranes from rat cerebellum; type: tissue-based
# Outline: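 [3H]GABA (15 nM) binding to rat cerebellum synaptic membranes. At least two concentrations above and below IC50, each at least in triplicate. IC50 was obtained by fitting linearized transformations of the data.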
# [14] = test system: Mus musculus; assay: Uptake of the [14C]-compound in mouse brain 15 minutes after sc administration of 90 mg/kg.; type: functional; conditions: route subcutaneous; outline: as §1
# [15] = test system: Mus musculus; assay: Uptake of the [14C]-compound in mouse liver 5 minutes after sc administration of 90 mg/kg.; type: functional; conditions: route subcutaneous; outline: as §4
# [16] = test system: Mus musculus; assay: Uptake of the [14C]-compound in mouse brain 45 minutes after sc administration of 90 mg/kg.; type: functional; conditions: route subcutaneous; outline: as §1
# [17] = test system: Mus musculus; assay: Anticonvulsant activity is the ability to delay the onset of bicuculline induced seizures in mouse at 24 hr after pretreament with compound (12mg/kg, ip); type: functional; outline: as §5
# [18] = test system: Mus musculus; assay: Brain penetration index is the ratio of the uptake in brain/liver X 100, 5 min after sc administration of 90 mg/kg of the [14C]-compound.; type: functional; conditions: route subcutaneous; outline: as §2
# [19] = test system: Mus musculus; assay: Anticonvulsant activity is the ability to delay the onset of bicuculline induced seizures in mouse at 24 hr after pretreament with compound (36 mg/kg, ip); type: functional; outline: as §5
# [20] = test system: Mus musculus; assay: Anticonvulsant activity is the ability to increase the survival time of mouse ssubjected to bicuculline induced seizures at 24 hr after pretreament with compound (25 mg/kg, ip); type: functional
# [21] = test system: Mus musculus; assay: Anticonvulsant activity is the ability to increase the survival time of mouse ssubjected to bicuculline induced seizures at 24 hr after pretreament with compound (50 mg/kg, ip); type: functional
# [22] = test system: Mus musculus; assay: Uptake of the [14C]-compound in mouse brain 5 minutes after sc administration of 90 mg/kg.; type: functional; conditions: route subcutaneous; outline: as §1
# [23] = test system: Mus musculus; assay: Evaluation of General motor activity in mouse 60 mins postinjection (ip) of 12 mg/kg; type: functional; outline: as §3
# [24] = test system: Mus musculus; assay: Uptake of the [14C]-compound in mouse brain 15 minutes after sc administration of 41 mg/kg.; type: functional; conditions: route subcutaneous; outline: as §1
# [25] = test system: Mus musculus; assay: Brain penetration index is the ratio of the uptake in brain/liver X 100, 5 min after sc administration of 41 mg/kg of the [14C]-compound.; type: functional; conditions: route subcutaneous; outline: as §2
# [26] = test system: Mus musculus; assay: Uptake of the [14C]-compound in mouse brain 5 minutes after sc administration of 41 mg/kg.; type: functional; conditions: route subcutaneous; outline: as §1
# [27] = test system: Mus musculus; assay: Evaluation of General motor activity in mouse 60 mins postinjection (ip) of 16 mg/kg; type: functional; outline: as §3
# [28] = test system: Mus musculus; assay: Uptake of the [14C]-compound in mouse liver 5 minutes after sc administration of 41 mg/kg.; type: functional; conditions: route subcutaneous; outline: as §4
# [29] = Partition coefficient in 1-octanol/water system; type: physicochemical
# Outline: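 1-Octanol/water partition coefficient determined with the U-14C-labeled esters, read by radioactivity.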
# [30] = test system: Mus musculus; assay: Anticonvulsant activity is the ability to increase the survival time of mouse ssubjected to bicuculline induced seizures at 24 hr after pretreament with compound (16 mg/kg, ip); type: functional
# [31] = test system: Mus musculus; assay: Anticonvulsant activity is the ability to delay the onset of bicuculline induced seizures in mouse at 24 hr after pretreament with compound (3 mg/kg, ip); type: functional; outline: as §5
# [32] = organism: Rattus norvegicus; assay: Enzymatic hydrolysis of cholesteryl [14C]-compound by Rat Brain Homogenate at 10 min; type: functional
# Outline: (§6)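 Cholesteryl-[14C]GABA ester (3 mg/mL) incubated at 37 °C with rat brain homogenate 10,000g supernatant (S1; 0.8 mg/mL protein). Aliquots were quenched with ethanol and run on silica TLC (CHCl3/MeOH/HOAc 18:6:1) to quantify unreacted substrate (nmol). Control was the initial substrate amount.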
# [33] = test system: Mus musculus; assay: Anticonvulsant activity is the ability to increase the survival time of mouse ssubjected to bicuculline induced seizures at 24 hr after pretreament with compound (30 mg/kg, ip); type: functional
# [34] = test system: Mus musculus; assay: Anticonvulsant activity is the ability to delay the onset of bicuculline induced seizures in mouse at 24 hr after pretreament with compound (16 mg/kg, ip); type: functional; outline: as §5
# [35] = test system: Mus musculus; assay: Evaluation of General motor activity in mouse 60 mins postinjection (ip) of 33 mg/kg*; type: functional; outline: as §3
# [36] = test system: Mus musculus; assay: Uptake of the [14C]-compound in mouse brain 5 minutes after sc administration of 24 mg/kg.; type: functional; conditions: route subcutaneous; outline: as §1
# [37] = test system: Mus musculus; assay: Brain penetration index is the ratio of the uptake in brain/liver X 100, 5 min after sc administration of 24 mg/kg of the [14C]-compound.; type: functional; conditions: route subcutaneous; outline: as §2
# [38] = organism: Rattus norvegicus; assay: Enzymatic hydrolysis of cholesteryl [14C]-compound by Rat Brain Homogenate at 60 min; type: functional; outline: as §6
# [39] = test system: Mus musculus; assay: Uptake of the [14C]-compound in mouse liver 60 minutes after sc administration of 24 mg/kg.; type: functional; conditions: route subcutaneous, in the assay text read “mouse brain” for “mouse liver”
# [40] = test system: Mus musculus; assay: Anticonvulsant activity is the ability to delay the onset of bicuculline induced seizures in mouse at 24 hr after pretreament with compound (30 mg/kg, ip); type: functional; outline: as §5
# [41] = organism: Rattus norvegicus; assay: Enzymatic hydrolysis of cholesteryl [14C]-compound by Rat Brain Homogenate at 30 min; type: functional; outline: as §6
# [42] = test system: Mus musculus; assay: Anticonvulsant activity is the ability to delay the onset of bicuculline induced seizures in mouse at 24 hr after pretreament with compound (84 mg/kg, ip); type: functional; outline: as §5
# [43] = test system: Mus musculus; assay: Anticonvulsant activity is the ability to increase the survival time of mouse ssubjected to bicuculline induced seizures at 24 hr after pretreament with compound (3 mg/kg, ip); type: functional
# [44] = test system: Mus musculus; assay: Evaluation of General motor activity in mouse 60 mins postinjection (ip) of 3 mg/kg; type: functional; outline: as §3
# [45] = test system: Mus musculus; assay: Uptake of the [14C]-compound in mouse liver 180 min after sc administration of 24 mg/kg.; type: functional; conditions: route subcutaneous, in the assay text read “mouse brain” for “mouse liver”; outline: as §1
# [46] = test system: Mus musculus; assay: Uptake of the [14C]-compound in mouse liver 5 minutes after sc administration of 24 mg/kg.; type: functional; conditions: route subcutaneous; outline: as §1
# [47] = test system: Mus musculus; assay: Uptake of the [14C]-compound in mouse liver 15 minutes after sc administration of 24 mg/kg.; type: functional; conditions: route subcutaneous, in the assay text read “mouse brain” for “mouse liver”; outline: as §1
# [48] = test system: Mus musculus; assay: Evaluation of General motor activity in mouse 60 mins postinjection (ip) of 10 mg/kg; type: functional; outline: as §3
# [49] = Partition coefficient in 1-octanol/water system measured using radio active compounds; type: physicochemical
# Outline: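 1-Octanol/water partition coefficient, measured with the 14C-labeled compounds.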
# [50] = test system: Mus musculus; assay: Evaluation of General motor activity in mouse at dose 200 mg/kg; type: functional; outline: as §3
compound,measurement,setting,value
CCCCOC(=O)CCCN,Brain concentration,[1],19.2 nmol/g
same,Brain penetration index,[2],74%
same,Motor activity,[3],83
same,Liver concentration,[4],28 nmol/g
same,Motor activity,[5],89
CC/C=C/C/C=C/C/C=C/CCCCCCCCOC(=O)CCCN,Survival time,[6],118
same,Survival time,[7],62
same,Onset seizure,[8],73
same,Onset seizure,[9],40
same,Motor activity,[10],74
same,Onset seizure,[11],78
same,Survival time,[12],111
same,IC50,[13],40 µM
same,Brain concentration,[14],11 nmol/g
same,Liver concentration,[15],142 nmol/g
same,Brain concentration,[16],24.9 nmol/g
same,Onset seizure,[17],102
same,Brain penetration index,[18],2%
same,Onset seizure,[19],50
same,Survival time,[20],68
same,Survival time,[21],63
same,Brain concentration,[22],3.5 nmol/g
same,Motor activity,[23],90
C[C@@H]1CC2C3CCC4=CC(=O)C=CC4(C)C3(F)C(O)CC2(C)C1(O)C(=O)COC(=O)CCCN (some centres not stated),Brain concentration,[24],21.5 nmol/g
same,Brain penetration index,[25],81%
same,Brain concentration,[26],8.7 nmol/g
same,Motor activity,[27],94
same,Liver concentration,[28],10.8 nmol/g
same,K,[29],0.9
CC(C)CCCC(C)C1CCC2C3CC=C4CC(OC(=O)CCCN)CCC4(C)C3CCC12C (configuration not stated),Survival time,[30],101 and 109
same,Onset seizure,[31],120
same,Amount of unreacted substrate,[32],53
same,Survival time,[33],104
same,Onset seizure,[34],129
same,Motor activity,[35],15
same,Brain concentration,[36],0.17 nmol/g
same,IC50,[13],10 µM
same,Brain penetration index,[37],25%
same,Amount of unreacted substrate,[38],34.5
same,Brain concentration,[39],0.79 nmol/g
same,Onset seizure,[40],130
same,Amount of unreacted substrate,[41],43.5
same,Onset seizure,[42],137
same,Survival time,[43],95
same,Motor activity,[44],67
same,Brain concentration,[45],0.6 nmol/g
same,K,[29],110
same,Liver concentration,[46],0.69 nmol/g
same,Brain concentration,[47],0.67 nmol/g
same,Motor activity,[48],49
NCCCC(=O)O [GAMMA-AMINOBUTYRIC ACID],K,[49],0.004
same,Motor activity,[50],100
